# Measured values from ChEMBL document CHEMBL1148268, “Macrocyclic piperazinones as potent dual inhibitors of farnesyltransferase and geranylgeranyltransferase-I” (Bioorg Med Chem Lett, 2004).
# Key:
# [1] = molecular target: T1, Geranylgeranyl transferase type I (Homo sapiens, UniProt P49354+P53609); assay: Inhibition of human Geranylgeranyl transferase type I incorporation of [3H]GGPP into biotinylated peptide corresponding to the C-terminus of human Ki-Ras.; assay type: protein-complex assay
# Outline: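 Human GGPTase-I with [3H]GGPP and a biotinylated peptide matching the human Ki-Ras C-terminus. Enzyme and inhibitor are preincubated for 30 min with 5 mM ATP. The IC50 is the concentration that halves incorporation. A parallel run omits the preincubation.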
# [2] = molecular target: T2, Protein farnesyltransferase (Homo sapiens, UniProt P49354+P49356); assay: Inhibition of human Farnesyltransferase -catalyzed incorporation of [3H]FPP into recombinant Ras-CVIM.; assay type: protein-complex assay
# Outline: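 Human FPTase with [3H]FPP and recombinant Ras-CVIM as the protein substrate. The IC50 is the concentration that halves [3H]farnesyl incorporation into Ras-CVIM.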
# Homo sapiens = species on record: Homo sapiens; assay: Slope between log (IC50) versus log [GGPP] in GGTase-I; assay type: functional
# Outline: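 GGPP competition in the human GGPTase-I [3H]GGPP/biotinylated Ki-Ras peptide assay. IC50s are measured at various GGPP concentrations with 5 mM ATP.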
# [3] = molecular target: T2, Protein farnesyltransferase; assay: Displacement of radiolabeled FTI from Farnesyltransferase in cultured Ha-ras transformed RAT1 cells.; assay type: cell-based
# [4] = molecular target: T1, Geranylgeranyl transferase type I; assay: Minimum inhibitory concentration required to inhibit Rap1a processing in PSN-1 cells.; assay type: functional, cell-based
# PSN1 [5] = assay: Effective dose required for half-maximal inhibition of prenylation in PSN-1 cells (Ki-Ras); assay type: functional, cell-based; details: Homo sapiens
# Outline: (§1)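 PSN-1 cells are treated with compound. Prenylation of HDJ2, Rap1a and Ki-Ras is scored by scanning immunoblots of whole-cell extracts, and EC50 is the dose giving half-maximal inhibition of prenylation. The ratio is Ki-Ras EC50 over HDJ2 EC50. In one arm a selective GGTI is added at 1 μM.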
# PSN1 [6] = assay: Effective dose required for half-maximal inhibition of farnesylated protein (HDJ2) in PSN-1 cells; assay type: functional, cell-based; details: Homo sapiens; outline: as §1
# PSN1 [7] = assay: Effective dose required for half-maximal inhibition of geranylgeranylated protein (Rap1a) in PSN-1 cells; assay type: functional, cell-based; details: Homo sapiens; outline: as §1
# PSN1 [8] = assay: Ratio of effective concentration required for protein processing of Ki-Ras to that of HDJ2 in PSN-1 cells; assay type: functional, Homo sapiens; outline: as §1
Compound,IC50 [1] [nM],IC50 [2] [nM],Slope (Homo sapiens),IC50 [3] [nM],MIC [4] [nM],EC50 (PSN1 [5]) [nM],EC50 (PSN1 [6]) [nM],EC50 (PSN1 [7]) [nM],Ratio (PSN1 [8])
CCc1ccc2cc1CN1CCN(CC1=O)Cc1cncn1Cc1ccc(C#N)c(c1)O2,124,0.66,-0.16,1.2,1000,,,,
CCCc1ccc2cc1CN1CCN(CC1=O)Cc1cncn1Cc1ccc(C#N)c(c1)O2,97,0.31,-0.12,0.44,1000,,,,
N#Cc1ccc2cc1Oc1ccc(F)c(c1)CN1CCN(CC1=O)Cc1cncn1C2,2750,< 1,,1,,,,,
N#Cc1ccc2cc1Oc1cccc(c1)CN1CCN(CC1=O)Cc1cncn1C2,3780,2.2,0.08,3.3,30000,,,,
N#Cc1ccc2cc1Oc1ccc(C(=O)NC3C4CC5CC(C4)CC3C5)c(c1)CN1CCN(CC1=O)Cc1cncn1C2 (stereo not drawn),43,20,0.28,30,100,,,,
N#Cc1ccc2cc1Oc1ccc(CCC3CCCCC3)c(c1)CN1CCN(CC1=O)Cc1cncn1C2,1.7,1.6,-0.25,5.7,30,1060,12,140,89
N#Cc1ccc2cc1Oc1ccc(Cl)c(c1)CN1CCN(CC1=O)Cc1cncn1C2,450,< 1,,0.3,,,,,
COC(=O)c1ccc2cc1CN1CCN(CC1=O)Cc1cncn1Cc1ccc(C#N)c(c1)O2,420,24,,20,3000,,,,
N#Cc1ccc2cc1Oc1ccc(Br)c(c1)CN1CCN(CC1=O)Cc1cncn1C2,100,0.45,,1.1,10000,,,,
N#Cc1ccc2cc1Oc1ccc(CC3CC3)c(c1)CN1CCN(CC1=O)Cc1cncn1C2,238,0.66,,2.2,10000,,,,
C=CCc1ccc2cc1CN1CCN(CC1=O)Cc1cncn1Cc1ccc(C#N)c(c1)O2,107,0.1,,0.59,1000,,,,
C#Cc1ccc2cc1CN1CCN(CC1=O)Cc1cncn1Cc1ccc(C#N)c(c1)O2,212,0.5,,1.4,3000,,,,
CC1(C)OCC(Cc2ccc3cc2CN2CCN(CC2=O)Cc2cncn2Cc2ccc(C#N)c(c2)O3)O1 (stereo not drawn),46,0.5,0.25,0.86,< 300,1520,10,690,150
N#Cc1ccc2cc1Oc1ccc3cccc(c3c1)N1CCN(CC1=O)Cc1cncn1C2,301,,-0.44,0.29,10000,> 10000,2,> 10000,>5000
N#Cc1ccc2cc1Oc1ccc(C#Cc3ccccc3)c(c1)CN1CCN(CC1=O)Cc1cncn1C2,534,645,,,,,,,
Cc1ccc2cc1CN1CCN(CC1=O)Cc1cncn1Cc1ccc(C#N)c(c1)O2,502,,,0.33,,,,,
CC(C)(C)C#Cc1ccc2cc1CN1CCN(CC1=O)Cc1cncn1Cc1ccc(C#N)c(c1)O2,55,38,0.32,10,1000,,,,
N#Cc1ccc2cc1Oc1ccc(C#CC3CCCCC3)c(c1)CN1CCN(CC1=O)Cc1cncn1C2,2.4,364,0.68,170,300,,,,
CC(C)(C)CCc1ccc2cc1CN1CCN(CC1=O)Cc1cncn1Cc1ccc(C#N)c(c1)O2,2.1,19,0.48,28,100,,,,
N#Cc1ccc(Cn2cncc2CN2CCN(c3cccc(Cl)c3)C(=O)C2)cc1 [L-778123 FREE BASE],,,1.42,,,6300,92,6760,
N#Cc1ccc2cc1Oc1ccc(CC(O)CO)c(c1)CN1CCN(CC1=O)Cc1cncn1C2 (stereo not drawn),1050,6.8,,40,,,,,
